Data set [1] in a line: Cytotoxicity against HEK293 cells assessed as decrease in cell viability at 100 uM after 48 hrs by MTT assay. The format is toxicity, cell-based. The settings on record: human, hek293, 48 h. Summed up:
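HEK-293 in MEM with 10% FBS, seeded 10,000 cells/well, 24 h at 37°C, 5% CO2; treated 1–100 µM in triplicate with DMSO control and doxorubicin reference, 48 h. MTT added 1 h, dried, DMSO dissolved, absorbance 562 nm; IC50 as 50% absorbance reduction versus control, mean ± SD of three independent experiments.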

Data set [2] has as its system Plasmodium falciparum. Nature of the data set: Antiplasmodial activity against pyrimethamine-sensitive Plasmodium falciparum 3D7 infected in human erythrocytes incubated for 50 hrs by SYBR green 1 dye based fluorescence assay. As to conditions: 3D7, 50 h. It counts as functional, cell-based. Summed up: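 Parasites cultured in RPMI 1640 with 10% human serum, erythrocytes at 2% haematocrit, 37°C, 5% O2/5% CO2/90% N2; sorbitol-synchronized rings. DMSO stocks serially 2-fold diluted; 1% ring-infected erythrocytes at 4% haematocrit, 50 h. SYBR Green 1 lysis buffer, fluorescence Ex 485/Em 530; chloroquine (500 nM) background subtracted, normalized to DMSO (0.05%), nonlinear regression IC50; two independent experiments in duplicate.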

In data set [3] the test system is Plasmodium falciparum. Kind of data set: Potency index, ratio of pyrimethamine IC50 to compound IC50 for pyrimethamine-resistant Plasmodium falciparum Dd2 infected in human erythrocytes. It counts as functional.
The test system of data set [4] is Plasmodium falciparum. Nature of the data set: Antiplasmodial activity against pyrimethamine-resistant Plasmodium falciparum Dd2 infected in human erythrocytes incubated for 50 hrs by SYBR green 1 dye based fluorescence assay. The format is functional, cell-based. As to conditions: Dd2, 50 h. Summed up:
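Ring-stage sorbitol-synchronised parasites in RPMI 1640 with 10% human serum, 1% ring parasitaemia, 2% final haematocrit; compounds from DMSO stocks in 2-fold serial dilution; 37°C, 5% O2/5% CO2/90% N2, 50 h; lysis buffer with SYBR Green 1, fluorescence Ex 485/Em 530; chloroquine (500 nM) background subtracted, normalised to DMSO (0.05%) wells; nonlinear regression IC50; two independent experiments in duplicate.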

In data set [5] the test system is Plasmodium falciparum. Nature of the data set: Inhibition of trophozoite stage of Plasmodium falciparum DHFR assessed as reduction in NADPH depletion at 50 uM incubated for 30 mins followed by NADPH addition measured for 30 mins at 15 secs interval by UV/Vis spectrophotometric analysis. Summed up: (§1)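 Soluble extract from saponin-isolated trophozoites (culture at 15-16% parasitaemia), freeze-thaw, sonication, centrifugation; protein by Bradford. 500 µg extract in 1 ml assay buffer with inhibitor or 0.05% DMSO, 30 min room temperature, spun to remove precipitate; 60 µM NADPH and 50 µM DHA added, A340 decrease read every 15 s for 30 min; slope by linear regression as percent of control, representative experiment.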

The subject of data set [6] is Plasmodium falciparum. Kind of data set: Inhibition of trophozoite stage of Plasmodium falciparum DHFR assessed as reduction in NADPH depletion at 25 uM incubated for 30 mins followed by NADPH addition measured for 30 mins at 15 secs interval by UV/Vis spectrophotometric analysis. An outline of the steps: as §1

Structures are written as SMILES.

These results are taken from ChEMBL document CHEMBL3868603, “Synthesis and evaluation of naphthyl bearing 1,2,3-triazole analogs as antiplasmodial agents, cytotoxicity and docking studies” (Bioorg Med Chem, 2017).

One may read the IC50 as the concentration needed to halve the response being measured. Lower therefore signals greater potency in that assay. `O=[N+]([O-])c1ccc(Cn2cc(COc3ccc4cc(Br)ccc4c3)nn2)cc1`: the Activity result in data set [1] was “Non-Toxic”. The half-inhibitory concentration (IC50) with Plasmodium falciparum [2] was found to be 14.7 µM; in the data set on Plasmodium falciparum [4], 13.6 µM. Also, in the data set on Plasmodium falciparum [3], the “Ratio IC50” value worked out at 3.

Take `CCn1cc(COc2ccc3cc(Br)ccc3c2)nn1`: the Activity result in data set [1] was “Non-Toxic”. For the same molecule, the half-inhibitory concentration (IC50) in the data set on Plasmodium falciparum [2] is 23.6 µM; in the data set with Plasmodium falciparum [4], 34.2 µM.

As usually defined, the inhibition is how much of the control response was suppressed. Regarding `CCc1nc(N)nc(N)c1-c1ccc(Cl)cc1` [PYRIMETHAMINE], the IC50 came to 0.047 µM in the data set on Plasmodium falciparum [2] and 34 µM in the data set with Plasmodium falciparum [4]. The inhibition in the data set on Plasmodium falciparum [5] is 25%.

Turning to `CC(C)n1cc(COc2ccc3ccccc3c2)nn1`, in data set [1], the Activity result is recorded as “Non-Toxic”. In the data set on Plasmodium falciparum [2], this molecule returned an IC50 of 43.5 µM.

Turning to `O=C(O)CC[C@H](NC(=O)c1ccc(-n2cc(COc3ccc4cc(Br)ccc4c3)nn2)cc1)C(=O)O`, the Activity result in data set [1] was “Non-Toxic”. This molecule displayed an IC50 with Plasmodium falciparum [2] of 41.5 µM.

In the case of `C=CCn1cc(COc2ccc3ccccc3c2)nn1`, the Activity result in data set [1] is reported as “Non-Toxic”. Moreover, the IC50 with Plasmodium falciparum [2] was determined as 48.6 µM.

Take `CCCn1cc(COc2ccc3ccccc3c2)nn1`: in data set [1], the Activity entry is on record as “Non-Toxic”. Moreover, the IC50 with Plasmodium falciparum [2] amounted to 54.5 µM.

In the case of `CCCCCn1cc(COc2ccc3ccccc3c2)nn1`, in data set [1], the Activity result was “Non-Toxic”. This molecule registered an IC50 in the data set with Plasmodium falciparum [2] of 46.5 µM.

On to `Brc1ccc2cc(OCc3cn(C4CCCC4)nn3)ccc2c1`, for which the Activity entry in data set [1] is “Non-Toxic”. In the data set on Plasmodium falciparum [2], this molecule returned an IC50 of 27.3 µM.

`CCCCCn1cc(COc2ccc3cc(Br)ccc3c2)nn1`: the Activity entry in data set [1] is listed as “Non-Toxic”. The molecule further gave an IC50 in the data set on Plasmodium falciparum [2] of 26.2 µM.

Take `CCCn1cc(COc2ccc3cc(Br)ccc3c2)nn1`: the Activity result in data set [1] was “Non-Toxic”. Besides, the values for the IC50 in the data set with Plasmodium falciparum [2] and in the data set on Plasmodium falciparum [4] were 22.1 µM and 36.9 µM, respectively.

With `O=[N+]([O-])c1ccc(Cn2cc(COc3ccc4ccccc4c3)nn2)cc1`, the Activity entry in data set [1] is given as “Non-Toxic”. In addition, the IC50 in the data set with Plasmodium falciparum [2] was determined as 39.6 µM; with Plasmodium falciparum [4], 41.6 µM.

For `c1ccc2cc(OCc3cn(CCN4CCOCC4)nn3)ccc2c1`, the Activity entry in data set [1] was “Non-Toxic”. The molecule further showed a half-maximal inhibitory concentration (IC50) with Plasmodium falciparum [2] of 80 µM.

Consider `C=CCn1cc(COc2ccc3cc(Br)ccc3c2)nn1`, for which the Activity entry in data set [1] is listed as “Non-Toxic”. The molecule also displayed a half-maximal inhibitory concentration (IC50) in the data set on Plasmodium falciparum [2] of 21.2 µM. Further, the inhibition in the data set on Plasmodium falciparum [6] was 13%.

Take `CC(C)Cn1cc(COc2ccc3ccccc3c2)nn1`: the Activity result in data set [1] was “Non-Toxic”. In addition, inhibition in the data set on Plasmodium falciparum [2] was half-maximal at 61.5 µM (IC50).

For the molecule `CC(C)Cn1cc(COc2ccc3cc(Br)ccc3c2)nn1`, in data set [1], the Activity entry is “Non-Toxic”. Further, the 50% inhibitory concentration (IC50) amounted to 19.6 µM with Plasmodium falciparum [2] and 31 µM in the data set on Plasmodium falciparum [4]. Also, in the data set on Plasmodium falciparum [6], the inhibition was found to be 41%. Also, the “Ratio IC50” value in the data set with Plasmodium falciparum [3] turned out to be 3.

For the molecule `c1ccc2cc(OCc3cn(C4CCCC4)nn3)ccc2c1`, the Activity entry in data set [1] is “Non-Toxic”. The molecule also showed an IC50 in the data set with Plasmodium falciparum [2] of 39 µM.

On to `CC(C)n1cc(COc2ccc3cc(Br)ccc3c2)nn1`, for which the Activity entry in data set [1] is given as “Non-Toxic”. Besides, the IC50 in the data set on Plasmodium falciparum [2] came out at 21 µM; in the data set with Plasmodium falciparum [4] it was 24 µM. For the same molecule, the “Ratio IC50” value with Plasmodium falciparum [3] turned out to be 3.

`CCn1cc(COc2ccc3ccccc3c2)nn1`: the Activity entry in data set [1] was “Non-Toxic”. In the data set with Plasmodium falciparum [2], this molecule showed an IC50 of 97.5 µM.
